Results of several laboratories.
HCK: Tyrosine-protein kinase HCK (HCK, Homo sapiens, UniProt P08631)

SMILES | target | observed | action | technique | tested at | endpoint | result
CC(C)(C)c1nc2c(s1)c1nc(N)ncc1c1ccc(NS(=O)(=O)c3c(F)cccc3F)c(F)c12 | HCK | enzyme activity | inhibitor | radiometric | 1 µM | remaining activity | 82%
CNC(=O)c1cc(Oc2ccc(NC(=O)Nc3ccc(Cl)c(C(F)(F)F)c3)cc2)ccn1 | HCK | cell-free assay | – | – | 0.5 µM | remaining signal | 90.3%
Cc1cnc(NC2CCOCC2)nc1-n1cnc(C(=O)NC(CN)c2cc(F)cc(Cl)c2)c1 (stereo not shown) | HCK | enzyme activity | inhibitor | radiometric | 1 µM | remaining activity | 101%
O=C(Nc1ccc(Oc2ccc(F)cc2)cc1)N1CCc2ncccc2[C@H]1c1ccc(F)cc1 | HCK | cell-free assay | – | competition with immobilised ligand | 1 µM | remaining binding | 100%
Cc1ccc(NC(=O)c2ccc(CN3CCN(C)CC3)cc2)cc1Nc1nccc(-c2cncc(-c3oncc3C)c2)n1 | HCK | enzyme activity | inhibitor | – | 0.5 µM | remaining activity | ≤ 50%
CNCc1ccccc1-c1csc([C@H](C)Nc2nc(C)nc3cc(OC)c(OC)cc23)c1 | HCK | cell-free assay | – | competition with immobilised ligand | 1 µM | remaining binding | 98%
Cc1ccc(C(=O)Nc2ccc(CN3CCN(C)CC3)c(C(F)(F)F)c2)cc1C#Cc1cnc2cccnn12 | HCK | enzyme activity | – | – | 23.5 nM | remaining activity | 1.6%
COc1ccc2c(c1)O[C@H](c1ccc(OC)c(OC)c1)C[C@@H]2NC(=O)C1(c2ccc3c(c2)OC(F)(F)O3)CC1 | HCK | cell-free assay | – | competition with immobilised ligand | 1 µM | remaining binding | 100%
COc1cc(Nc2c(C#N)cnc3cc(OCCCN4CCN(C)CC4)c(OC)cc23)c(Cl)cc1Cl | HCK | cell-free assay | – | – | 0.5 µM | remaining signal | 11.9%
CCCS(=O)(=O)Nc1ccc(F)c(C(=O)c2c[nH]c3ncc(-c4ccc(Cl)cc4)cc23)c1F | HCK | enzyme activity | inhibitor | – | 1 µM | inhibition | < 10%
NS(=O)(=O)c1cc(NC(=O)C2(c3ccccc3Cl)CC2)ccc1Oc1cccc(Cl)c1 | HCK | cell-free assay | – | competition with immobilised ligand | 1 µM | remaining binding | 89%
COc1cc2c(N3CCN(C(=O)Nc4ccc(OC(C)C)cc4)CC3)ncnc2cc1OCCCN1CCCCC1 | HCK | cell-free assay | – | – | 0.5 µM | remaining signal | 93.2%
O=C(Nc1cccnn1)N1CC(C/C=C/c2cncc(Oc3ccc(C(F)(F)F)cn3)n2)C1 | HCK | cell-free assay | – | competition with immobilised ligand | 1 µM | remaining binding | 100%
Cc1ccc(NC(=O)c2ccc(C)c(C(F)(F)F)c2)cc1C#Cc1nn(C2CCC(O)CC2)c2ncnc(N)c12 (stereo not shown) | HCK | enzyme activity | inhibitor | – | 10 µM | remaining activity | -1%
CC(C)(O)[C@H]1CC[C@H](Nc2ccc3ncc(-c4cccc(C(F)(F)F)c4)n3n2)CC1 | HCK | enzyme activity | inhibitor | – | 1 µM | remaining activity | 40.5%
CNC(=O)c1ccc(Nc2ncc(C(F)(F)F)c(NCc3nccnc3N(C)S(C)(=O)=O)n2)cc1 | HCK | cell-free assay | – | competition with immobilised ligand | 0.1 µM | remaining binding | 100%
CNC(=O)c1cc2c(Oc3ccc(NC(=O)C4(C(=O)Nc5ccc(F)cc5)CC4)cc3)ccnc2cc1OC | Tyrosine-protein kinase HCK, phosphorylated (HCK, Homo sapiens, UniProt P08631) | enzyme activity | inhibitor | radiometric | 1 µM | inhibition | 88%
O=C1Nc2ccc(Cl)cc2C1=Cc1cc(Cl)c(O)c(Cl)c1 | HCK | cell-free assay | – | – | 0.5 µM | remaining signal | 83.2%
Cc1ccc(Nc2nccc(N(C)c3ccc4c(C)n(C)nc4c3)n2)cc1S(N)(=O)=O | HCK | enzyme activity | inhibitor | – | 10 µM | inhibition | 90%
CC(=O)c1c(NS(C)(=O)=O)c2cc(-c3ccc(Cl)cc3)c(-c3ccc(Cl)cc3Cl)nc2n(C)c1=O | HCK | cell-free assay | – | competition with immobilised ligand | 1 µM | remaining binding | 100%
CN(C)C1CCN(CC#Cc2nn(C3CCCC3)c3nc(NCc4ccccc4)ncc23)C1 (stereo not shown) | HCK | enzyme activity | inhibitor | FRET | 10 µM | inhibition | 19%
COc1cc2ncnc(Nc3ccc(Oc4ccccc4)cc3C)c2cc1OC | HCK | enzyme activity | inhibitor | – | 1 µM | inhibition | 91%
CCCOc1ccc([C@@H]2[C@@H](C(=O)O)[C@H](c3ccc4c(c3)OCO4)CN2CC(=O)Nc2c(CC)cccc2CC)cc1 | HCK | cell-free assay | – | competition with immobilised ligand | 1 µM | remaining binding | 92%
O=C(Nc1cnn(-c2csc(C(=O)NC3COC3)c2)c1)Nc1c(F)cccc1Cl | HCK | enzyme activity | inhibitor | – | 5 µM | remaining activity | 91.3%
CCN(CC)CCNC(=O)c1c(C)[nH]c(/C=C2\C(=O)Nc3ccc(F)cc32)c1C | HCK | enzyme activity | inhibitor | – | 0.3 µM | inhibition | 22%
